This note sets out measurements from ChEMBL document CHEMBL1125511, “Molecular determinants of the platelet aggregation inhibitory activity of carbamoylpiperidines” (J Med Chem, 1992).

Each structure is given as a SMILES string.

The species entered for data set [1] is Homo sapiens. Kind of data set: Concentration inhibits collagen-induced platelet aggregation by 50%(Human blood). The data set is classed as functional. The essentials:
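Human platelets from citrated PRP washed in HEPES-buffered saline pH 7.4 (EGTA 5 mM, PGE1 1 μM), aequorin-loaded, resuspended with 1 mM MgCl2 and 1 mM CaCl2 at (3-4) × 10^5 platelets/μL. Fibrinogen 1.2 μg added, 37 °C, 1100 rpm stirring. Compound in 95% ethanol added 1 min before collagen (5 μg). Aggregation recorded 5 min. IC50 from linear regression of IC% on log concentration.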

Data set [2] is filed under the species Homo sapiens. The experiment in a line: Concentration required to inhibit ADP-induced platelet aggregation by 50%.
The nature of data set [3]: Partition coefficient (logP). The settings on record: octanol/water. The data set is classed as physicochemical.

Usually IC50 stands for the point on the concentration scale where inhibition reaches its midpoint. High values mean weaker potency in that assay, low ones greater potency in that assay. In general, logP refers to the decadic logarithm of the partition coefficient of the neutral form, usually between octanol and water.

As to `CCN(CC)C(=O)C1CCCN(Cc2ccc(CN3CCCC(C(=O)N(CC)CC)C3)cc2)C1` (stereo in doubt; 3a-B (0)), the values for the IC50 in the data set listed under Homo sapiens [1] and in the data set filed under Homo sapiens [2] were 65.7 µM and 41.4 µM, respectively.
As for `CCN(CC)C(=O)C1CCCN(Cc2ccc(CN3CCCC(C(=O)N(CC)CC)C3)cc2)C1` (stereo in doubt; 3a), in data set [3] (read-out: logP), the logP came out at 3.48. Besides, the figures for the IC50 in the data set filed under Homo sapiens [1] and in the data set filed under Homo sapiens [2] were 20.2 µM and 44.5 µM, respectively.
With `CCN(CC)C(=O)C1CCCN(Cc2ccc(CN3CCCC(C(=O)N(CC)CC)C3)cc2)C1` (single isomer, unassigned; (-)), the results for the IC50 in the data set listed under Homo sapiens [1] and in the data set listed under Homo sapiens [2] were 199 µM and 233 µM, respectively.
On to `CN(Cc1ccccc1)C(=O)C1CCCN(Cc2ccc(CN3CCCC(C(=O)N(C)Cc4ccccc4)C3)cc2)C1` (stereo unspecified), for which the logP in data set [3] (read-out: logP) was 4.72. The compound also registered an IC50 in the data set filed under Homo sapiens [2] (Homo sapiens) of 27.3 µM.
Regarding `O=C(C1CCCN(Cc2ccc(CN3CCCC(C(=O)N(Cc4ccccc4)Cc4ccccc4)C3)cc2)C1)N(Cc1ccccc1)Cc1ccccc1` (stereo unspecified), the logP in data set [3] (read-out: logP) is 8.03.
Regarding `Br.Br.CCCCCCCCCCNC(=O)C1CCCN(Cc2ccc(CN3CCCC(C(=O)NCCCCCCCCCC)C3)cc2)C1` (stereo unspecified), in data set [3], the logP amounted to 10.202. Besides, the IC50 in the data set listed under Homo sapiens [2] (Homo sapiens) was found to be 862 µM.
For `CCN(Cc1ccccc1)C(=O)C1CCCN(Cc2ccc(CN3CCCC(C(=O)N(CC)Cc4ccccc4)C3)cc2)C1` (stereo unspecified), in data set [3] (read-out: logP), the logP is 5.76. For the same compound, the midpoint of inhibition in the data set listed under Homo sapiens [2] (Homo sapiens), the IC50, lay at 37.7 µM.
With `CCCCN(C)C(=O)C1CCCN(Cc2ccc(CN3CCCC(C(=O)N(C)CCCC)C3)cc2)C1` (stereo unspecified), the logP in data set [3] (read-out: logP) was 4.52. The compound further yielded an IC50 in the data set filed under Homo sapiens [2] (Homo sapiens) of 22.1 µM.
For `CCCN(Cc1ccccc1)C(=O)C1CCCN(Cc2ccc(CN3CCCC(C(=O)N(CCC)Cc4ccccc4)C3)cc2)C1` (stereo unspecified) the same measures were 6.79 and 72.9 µM.
For the compound `CCN(CC)C(=O)C1CCCN(Cc2ccc(CN3CCCC(C(=O)N(CC)CC)C3)cc2)C1` (stereo in doubt; 3a-C (+)), the IC50 in the data set listed under Homo sapiens [1] was 10.7 µM; in the data set filed under Homo sapiens [2], 15.3 µM.
Regarding `CCN(CC)CC1CCCN(Cc2ccc(CN3CCCC(CN(CC)CC)C3)cc2)C1` (stereo unspecified), in data set [3] (read-out: logP), the logP turned out to be 4.8. The IC50 in the data set filed under Homo sapiens [2] (Homo sapiens) is 1560 µM.
In the case of `O=C(NCc1ccccc1)C1CCCN(Cc2ccc(CN3CCCC(C(=O)NCc4ccccc4)C3)cc2)C1` (stereo unspecified), the logP in data set [3] (read-out: logP) was found to be 4.18. This compound also had an IC50 in the data set listed under Homo sapiens [2] (Homo sapiens) of 53.6 µM.
Taken in the same sequence, the figures for `CCCCN(CCCC)C(=O)C1CCCN(Cc2ccc(CN3CCCC(C(=O)N(CCCC)CCCC)C3)cc2)C1` (stereo unspecified) were 7.63 and 58.7 µM.
